High-throughput results as filed in PubChem BioAssay.
PfGluPho inh = PfG6PD enzyme inhibitors, primary screen, biochemical, fluorescence intensity, uHTS; glucose-6-phosphate dehydrogenase-6-phosphogluconolactonase (Plasmodium falciparum 3D7); PfGluPho enzyme, NADPH resazurin-diaphorase fluorescence; inhibition, % at 20 µM; actives 0.78% (n = 350,000);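 active means inhibition reaching at least a set limit at 20 µM in the primary screen, cut at about 59% in these data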;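 further: 0% = DMSO wells with substrate and 100% = DMSO wells lacking glucose-6-phosphate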
Granule exo inh = LAMP-1 surface exposure blockers, TALL-104 cells – cell-based, flow cytometry, MLPCN library, primary screen. inhibition, % at 10 µM. actives 0.66% (n = 360,000). TALL-104 LAMP-1 surface exposure; cells stimulated with thapsigargin and PMA;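 active means inhibition above about 55%, limit read from the data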
ABHD5 PLIN5 PPI = ABHD5-PLIN5 interaction inhibitors, primary screen, cell lysate, split luciferase complementation, luminescence; Perilipin-5 (Homo sapiens) + 1-acylglycerol-3-phosphate O-acyltransferase ABHD5 (Homo …; Split G. princeps luciferase complementation, 4 h; inhibition, % at 4 µM; actives 0.78% (n = 360,000);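 active means inhibition above the mean inhibition across every tested compound plus 3 SD, cut at about 22% in these data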;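 further: 0% = DMSO only wells and the 100% control is not disclosed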
Target sequence (Q00G26 whole entry, looked up): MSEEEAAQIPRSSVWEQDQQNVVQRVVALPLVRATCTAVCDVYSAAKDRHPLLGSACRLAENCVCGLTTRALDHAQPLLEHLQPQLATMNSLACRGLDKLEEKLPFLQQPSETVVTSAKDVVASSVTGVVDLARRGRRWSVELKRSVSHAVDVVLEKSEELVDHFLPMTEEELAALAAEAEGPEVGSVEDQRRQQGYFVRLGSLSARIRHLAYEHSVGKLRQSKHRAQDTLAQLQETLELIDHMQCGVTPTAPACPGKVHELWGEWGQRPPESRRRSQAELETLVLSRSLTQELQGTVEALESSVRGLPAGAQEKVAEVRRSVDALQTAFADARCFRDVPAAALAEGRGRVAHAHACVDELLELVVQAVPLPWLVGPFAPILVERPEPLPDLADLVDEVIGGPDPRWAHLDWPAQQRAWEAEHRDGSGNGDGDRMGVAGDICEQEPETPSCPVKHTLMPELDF
Target sequence (Q8WTS1 whole entry, looked up): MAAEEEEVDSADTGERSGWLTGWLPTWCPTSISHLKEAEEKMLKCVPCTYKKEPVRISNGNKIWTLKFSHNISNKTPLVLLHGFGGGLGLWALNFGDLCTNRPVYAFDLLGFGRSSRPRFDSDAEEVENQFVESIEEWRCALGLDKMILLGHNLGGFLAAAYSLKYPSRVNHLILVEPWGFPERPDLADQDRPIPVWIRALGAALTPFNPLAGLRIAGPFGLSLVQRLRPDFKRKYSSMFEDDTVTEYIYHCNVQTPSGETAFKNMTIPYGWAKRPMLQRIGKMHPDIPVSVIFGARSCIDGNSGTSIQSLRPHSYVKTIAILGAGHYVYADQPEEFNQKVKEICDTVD
HKDC1 inhibitor = HKDC1 hexokinase inhibitors, primary screen, biochemical, fluorescence, uHTS; recombinant HKDC1, G6PDH/diaphorase resazurin coupled fluorescence; actives 0.16% (n = 340,000); Q2TB90; inhibition, % at 20 µM;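 active means inhibition above about 35% when tested at 20 µM, limit read from the data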;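 further: plate controls were DMSO wells with enzyme for no effect and DMSO wells lacking enzyme for full effect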
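Material – in-house recombinant HK5 (HKDC1) enzyme · Quantity – HKDC1 at 5 µg/mL · Buffer or medium – pH 8.0 Tris buffer with 10 mM MgCl2 · Reagent – glucose with 1 mM ATP · Dosing – single 20 µM dose · Times – reaction time 90 min, room temperature, protected from light · Technique – resorufin fluorescence at 613 nm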
Active calls of the source: *; . = no result shown. Hits are enriched below; roughly 2.2% of the tested compounds scored in any of these assays.

SMILES | PfGluPho inh | Granule exo inh | ABHD5 PLIN5 PPI | HKDC1 inhibitor
CC1(C)CC(=O)C2=C(C1)N(CC1CCCO1)C(=O)C2(O)C(F)(F)F (configuration not stated) | 5 | 80* | 1 | -9
COc1ccc(-c2ccc(=O)n(CC(=O)NCC3COCCO3)n2)cc1 (configuration not stated) | -9 | -1 | 6 | 1
O=C(C[C@H]1C/C=C\C[C@H](NC(=O)OCC2c3ccccc3-c3ccccc32)C(=O)OC[C@H]2CCCN2C1=O)NCCO | 9 | 59* | 0 | -1
Cc1cc(N/N=C/c2c(O)ccc3ccccc23)nc(-c2ccccc2O)n1 | 4 | 96* | 0 | -4
CC(O)(c1ccc(F)c(F)c1)c1nc(-c2ccoc2)cs1 (configuration not stated) | . | -3 | 22* | .
Cc1cccc(CS(=O)(=O)c2nnc([C@H](Cc3ccccc3)NC(=O)OC(C)(C)C)o2)c1 | 38 | 34 | 43* | -3
CCCc1[nH]n(-c2ccc([N+](=O)[O-])cc2)c(=O)c1C=NCCc1c[nH]c2ccccc12 | 22 | 90* | 5 | 0
O=C(OCC(=O)N1CCN(C(=O)c2ccco2)CC1)c1cc(-c2ccco2)nc2ccccc12 | 46 | 0 | 24* | 37*
O=C(OCC(=O)N1CCN(C(=O)c2ccco2)CC1)c1cc(-c2ccc(Cl)c(Cl)c2Cl)nc2ccccc12 | 33 | 1 | 1 | 13
NC(=O)CSc1nc2scc(-c3ccco3)c2c(=O)n1-c1ccccc1 | 26 | 1 | 49* | 2
CC1CCCC2(C1)NC(=S)N(c1ccccc1)N2 (configuration not stated) | 3 | 0 | 2 | -5
N#CCC(=O)Nc1ccc(C(=O)N2CCN(S(=O)(=O)c3ccc4ccccc4c3)CC2)cc1 | 10 | 5 | 3 | -1
C=C1CCN(C(CC(C)C)C(=O)OC)S(=O)(=O)c2ccccc21 (configuration not stated) | 0 | -4 | 2 | 3
C/C(=N\Nc1cc(C)nc(NCc2ccccc2)n1)c1cccc([N+](=O)[O-])c1 | 7 | 94* | 0 | -3
CC(=O)/C(N=Nc1cc2c(c([N+](=O)[O-])c1C)C(C)(C)CC2(C)C)=C(\C)O | 12 | -2 | 2 | 4
C[C@@H](NC(=O)c1nc[nH]c1C(=O)N(C)Cc1ccccc1)c1ccccc1 | 3 | -1 | 1 | 2
CCC1CN(S(=O)(=O)c2cc(-c3cc(C)no3)ccc2OC)c2cc(C)ccc2O1 (configuration not stated) | 10 | 70* | 1 | -1
CCOC(=O)c1c(NC(=O)COC(=O)c2ccccc2NC)sc(C(=O)N(C)C)c1C | 29 | -6 | -3 | 2
CCN1CCc2nc(N)sc2C1 | 62* | -2 | -1 | -5
O=C(/C=C/c1ccco1)OCC(=O)N1CCCCC1 | 3 | 32 | -3 | -4
O=C(Cn1c(=O)n(Cc2ccco2)c(=O)c2c3c(sc21)CCCCC3)c1ccccc1 | 22 | 0 | 51* | 10
c1ccc(C[n+]2csc3ccccc32)cc1 | 62* | 11 | 14 | -5
CCC1COCCS(=O)(=O)N1Cc1cccc(C(F)(F)F)c1 (configuration not stated) | -5 | 4 | -7 | -5
COc1ccc2c(c1)CC/C(=C/c1ccccn1)C2=O | 7 | 19 | 19 | 12
Cc1ccc(NC(=O)c2ccc(NCCCN3CCC(C)CC3)c([N+](=O)[O-])c2)cc1F | 1 | 68* | 13 | -6
SMILES | PfGluPho inh | Granule exo inh | ABHD5 PLIN5 PPI | HKDC1 inhibitor
O=C(CN1C(=O)NC(c2ccccc2)(c2ccccc2)C1=O)NCCNCCO | -3 | 1 | 1 | -4
O=C(Cc1ccccc1)Nc1cccc([N+](=O)[O-])c1 | 7 | 1 | -3 | -13
CN(C)CCCNC(=O)/C(=C\c1ccc(-c2cccc([N+](=O)[O-])c2)o1)NC(=O)c1ccccc1 | 22 | -2 | 14 | -11
CN(Cc1ccccc1)c1nc2c(c(=O)n(C)c(=O)n2C)n1CCCc1ccccc1 | 11 | 66* | -1 | 0
COc1ccccc1-c1cc(C(F)(F)F)nc(S(=O)(=O)CCCC(=O)Nc2cc(C)on2)n1 | 15 | 5 | 6 | 3
CCNCc1ccccc1OCc1ccccc1 | -21 | -2 | 0 | 6
O=C(CSc1nc2scc(-c3ccco3)c2c(=O)n1-c1ccccc1)NCC1CCCO1 (configuration not stated) | 16 | 0 | 56* | 5
COc1cc(N=Nc2ccc(Br)cc2)cc(C=O)c1O | 1 | 105* | 0 | .
O=C(N/N=C/c1ccccc1F)c1ccccc1OCc1ccccc1 | 5 | 107* | 7 | -9
Cc1ccccc1N=C1Nc2ccccc2N[C@]12C[C@H]1CCC(=O)N3CC[C@@H](C2)[C@@H]13 | -5 | 58* | 2 | -5
COc1ccc(-[n+]2c(C)cc(/C=C3\Sc4ccccc4N3C)cc2C)cc1 | . | 61* | 17 | .
C=C[C@]1(C)C=C2CC[C@H]3[C@@](C)(CCC[C@@]3(C)C(=O)O)[C@@H]2CC1 | -36 | -8 | 1 | 6
CC(=O)c1c(C)nc2ccccc2c1N | -15 | -2 | 6 | -7
O=C(Cn1c(=O)n(Cc2ccco2)c(=O)c2c3c(sc21)CCCCC3)Nc1ccccc1 | 23 | 1 | 66* | 18
c1csc(-c2nn3c(Cn4nnc5ccccc54)nnc3s2)c1 | 53 | 1 | -4 | -4
Cc1ccc2cc(CCNC(=O)c3ccc(S(=O)(=O)N4CCOCC4)cc3)c(=O)[nH]c2c1 | 28 | -25 | 4 | 20
CCOc1ccccc1N(CC(=O)NCCSCc1ccco1)S(=O)(=O)c1ccccc1 | 23 | 12 | 12 | 8
O=C(NCc1ccncc1)[C@@H]1CCCN1C(=O)[C@H]1CCCN1C(=O)c1c(F)cccc1F | . | -3 | 1 | .
Cc1ccccc1C(=O)OCC(=O)NCc1ccco1 | 1 | 62* | 8 | -6
COc1cc2nc(Nc3cccc(F)c3)nc(N)c2cc1OC | 8 | 62* | 6 | -4
CC(C)OC(=O)c1ccc(NCc2cc(O)ccc2O)cc1 | 35 | 7 | 4 | 26
COc1ccc(C(=O)Oc2cc3c4c(c2)C(C)=CC(C)(C)N4C(=O)C3=O)cc1OC | 8 | 5 | 6 | 20
COc1ccccc1C(CNC(=O)CN1C(=O)NC(C)(c2ccc3ccccc3c2)C1=O)N1CCCC1 (configuration not stated) | -3 | -1 | -8 | -2
O=c1oc(-c2ccccc2F)nc2c1cnn2-c1ccccc1 | 2 | 84* | -1 | 8
CC[n+]1c(/C=C/N(C)c2ccccc2)n(-c2ccccc2)c2ccc(-c3nc4ccccc4s3)cc21 | 75* | 64* | 36* | 22
COc1cc([C@H]2c3c(cc(OC)c(O)c3OC)C[C@@H](CO)[C@@H]2CO[C@@H]2O[C@H](CO)[C@@H](O)[C@H](O)[C@H]2O)cc(OC)c1O | 27 | 1 | -6 | 2
CC(C)NC(=O)C1(S(=O)(=O)c2ccccc2)CC=CC1 | 10 | 6 | -3 | -5
